Laboratory results taken from ChEMBL document CHEMBL1148541, “Biological evaluation of 1-alkyl-3-phenylthioureas as orally active HDL-elevating agents” (Bioorg Med Chem Lett, 2006).

How the values were obtained:
Assay type in all cases: functional
Rattus norvegicus [1] = assay: Triglyceride level in cholesterol-fed male rats at 88 mg/kg/day relative to control
Outline: (§1)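 Male Sprague–Dawley rats on a cholesterol diet, in groups of six, received the compound in the diet ad libitum for 8 days. Serum triglycerides are expressed as % change relative to untreated controls, with significance at p < 0.05 versus controls.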

Rattus norvegicus [2] = assay: Increase of Apolipoprotein A-I level in cholesterol-fed male rats at 88 mg/kg/day relative to control
Outline: (§2)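 Drug mixed into diet, fed ad libitum for 8 days to groups of six male Sprague–Dawley rats on a cholesterol diet. Serum Apo A-I measured by SDS–polyacrylamide gel electrophoresis or by rat competition ELISA. Reported as % change versus untreated controls, with significance set at p < 0.05.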

Rattus norvegicus [3] = assay: Weight gain in cholesterol-fed male rats at 88 mg/kg/day relative to control
Outline: (§3)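 Groups of six male Sprague–Dawley rats on a cholesterol diet received the compound in the diet, ad libitum, over 8 days. Body weight gain is reported as % change relative to untreated controls.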

Rattus norvegicus [4] = organism: Rattus norvegicus; assay: Increase in liver enzyme Alanine aminotransferase
Rattus norvegicus [5] = assay: Increase of HDL level in cholesterol-fed male rats by FPLC method at 88 mg/kg/day relative to control
Outline: (§4)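 Groups of six male Sprague–Dawley rats on a cholesterol diet received drug in the diet, ad libitum, for 8 days. Serum lipoproteins separated by FPLC, adapted for robotic automation, and cholesterol quantitated enzymatically by colorimetry. HDL given as % change versus untreated controls, with significance set at p < 0.05.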

Rattus norvegicus [6] = organism: Rattus norvegicus; assay: Increase in liver enzyme Aspartate aminotransferase; design: concentration or dose not given beside the values
Rattus norvegicus [7] = assay: Increase of total cholesterol level in cholesterol-fed male rats at 88 mg/kg/day relative to control
Outline: (§5)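 Dietary (ad libitum) dosing of groups of six male Sprague–Dawley rats on a cholesterol diet for 8 days. Serum total cholesterol was quantitated enzymatically by a colorimetric method and expressed as % change relative to untreated controls, with significance at p < 0.05.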

Rattus norvegicus [8] = assay: Increase of HDL level in cholesterol-fed male rats by ultracentrifugation method at 88 mg/kg/day relative to control
Outline: (§6)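 Compound given in the diet, ad libitum, to groups of six male Sprague–Dawley rats on a cholesterol diet for 8 days. Serum lipoproteins were separated by classical ultracentrifugation, and HDL cholesterol was quantitated by an enzymatic colorimetric method. Results are reported as % change relative to untreated controls, with significance at p < 0.05 versus controls.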

Rattus norvegicus [9] = assay: Increase of total cholesterol level in cholesterol-fed male rats at 71 mg/kg/day relative to control; outline: as §5
Rattus norvegicus [10] = assay: Triglyceride level in cholesterol-fed male rats at 71 mg/kg/day relative to control; outline: as §1
Rattus norvegicus [11] = assay: Increase of HDL level in cholesterol-fed male rats by ultracentrifugation method at 71 mg/kg/day relative to control
Outline: (§7)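 Cholesterol-fed male Sprague–Dawley rats, six per group, given drug in the diet ad libitum for 8 days. Serum lipoproteins separated by classical ultracentrifugation and HDL cholesterol measured by an enzymatic colorimetric method. Expressed as % change versus untreated controls, with significance set at p < 0.05.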

Rattus norvegicus [12] = assay: Weight gain in cholesterol-fed male rats at 71 mg/kg/day relative to control; outline: as §3
Rattus norvegicus [13] = assay: Increase of HDL level in cholesterol-fed male rats by FPLC method at 71 mg/kg/day relative to control; outline: as §4
Rattus norvegicus [14] = assay: Weight gain in cholesterol-fed male rats at 73 mg/kg/day relative to control; outline: as §3
Rattus norvegicus [15] = assay: Triglyceride level in cholesterol-fed male rats at 73 mg/kg/day relative to control; outline: as §1
Rattus norvegicus [16] = assay: Increase of Apolipoprotein A-I level in cholesterol-fed male rats at 73 mg/kg/day relative to control; outline: as §2
Rattus norvegicus [17] = assay: Increase of HDL level in cholesterol-fed male rats by FPLC method at 73 mg/kg/day relative to control; outline: as §4
Rattus norvegicus [18] = assay: Increase of total cholesterol level in cholesterol-fed male rats at 73 mg/kg/day relative to control; outline: as §5
Rattus norvegicus [19] = assay: Increase of HDL level in cholesterol-fed male rats by ultracentrifugation method at 73 mg/kg/day relative to control; outline: as §6
Rattus norvegicus [20] = assay: Triglyceride level in cholesterol-fed male rats at 82 mg/kg/day relative to control; outline: as §1
Rattus norvegicus [21] = assay: Increase of total cholesterol level in cholesterol-fed male rats at 82 mg/kg/day relative to control; outline: as §5
Rattus norvegicus [22] = assay: Weight gain in cholesterol-fed male rats at 82 mg/kg/day relative to control; outline: as §3
Rattus norvegicus [23] = assay: Increase of HDL level in cholesterol-fed male rats by FPLC method at 82 mg/kg/day relative to control; outline: as §4
Rattus norvegicus [24] = assay: Increase of HDL level in cholesterol-fed male rats by ultracentrifugation method at 82 mg/kg/day relative to control; outline: as §6
Rattus norvegicus [25] = assay: Increase of Apolipoprotein A-I level in cholesterol-fed male rats at 82 mg/kg/day relative to control; outline: as §2
Rattus norvegicus [26] = assay: Increase of HDL level in cholesterol-fed male rats by ultracentrifugation method at 81 mg/kg/day relative to control; outline: as §6
Rattus norvegicus [27] = assay: Triglyceride level in cholesterol-fed male rats at 81 mg/kg/day relative to control; outline: as §1
Rattus norvegicus [28] = assay: Increase of HDL level in cholesterol-fed male rats by FPLC method at 81 mg/kg/day relative to control; outline: as §4
Rattus norvegicus [29] = assay: Increase of Apolipoprotein A-I level in cholesterol-fed male rats at 81 mg/kg/day relative to control; outline: as §2
Rattus norvegicus [30] = assay: Increase of total cholesterol level in cholesterol-fed male rats at 81 mg/kg/day relative to control; outline: as §5
Rattus norvegicus [31] = assay: Weight gain in cholesterol-fed male rats at 81 mg/kg/day relative to control; outline: as §3
Rattus norvegicus [32] = assay: Increase of total cholesterol level in cholesterol-fed male rats at 70 mg/kg/day relative to control; outline: as §5
Rattus norvegicus [33] = assay: Increase of HDL level in cholesterol-fed male rats by FPLC method at 70 mg/kg/day relative to control; outline: as §4
Rattus norvegicus [34] = assay: Increase of Apolipoprotein A-I level in cholesterol-fed male rats at 70 mg/kg/day relative to control; outline: as §2
Rattus norvegicus [35] = assay: Triglyceride level in cholesterol-fed male rats at 70 mg/kg/day relative to control; outline: as §1
Rattus norvegicus [36] = assay: Increase of HDL level in cholesterol-fed male rats by ultracentrifugation method at 70 mg/kg/day relative to control; outline: as §7
Rattus norvegicus [37] = assay: Weight gain in cholesterol-fed male rats at 70 mg/kg/day relative to control; outline: as §3

**Q.** Which Activity (Rattus norvegicus [1]) does the source give for `Cc1ccc(Cl)cc1/N=C(\S)NCC(C)(C)C` here?
**A.** -66%

**Q.** What about the Activity (Rattus norvegicus [2]) of the same molecule?
**A.** 89%

**Q.** And the Activity (Rattus norvegicus [3])?
**A.** 7%

**Q.** What about the Activity (Rattus norvegicus [4]) of the same molecule?
**A.** 111%

**Q.** What about the Activity (Rattus norvegicus [5]) of the same molecule?
**A.** 196%

**Q.** And the Activity (Rattus norvegicus [6])?
**A.** 49%

**Q.** And the Activity (Rattus norvegicus [7])?
**A.** 3%

**Q.** And the Activity (Rattus norvegicus [8])?
**A.** 122%

**Q.** For `CCC/N=C(\S)Nc1cc(C)ccc1OC`, which Activity (Rattus norvegicus [9]) is on record?
**A.** 71%

**Q.** And the Activity (Rattus norvegicus [10])?
**A.** -38%

**Q.** What about the Activity (Rattus norvegicus [11]) of the same molecule?
**A.** 84%

**Q.** What about the Activity (Rattus norvegicus [12]) of the same molecule?
**A.** -16%

**Q.** What about the Activity (Rattus norvegicus [13]) of the same molecule?
**A.** 63%

**Q.** What does the source list for `CC/N=C(\S)Nc1cc(Cl)ccc1C`?
**A.** Activity (Rattus norvegicus [14]): -107%; Activity (Rattus norvegicus [15]): -64%; Activity (Rattus norvegicus [16]): 27%; Activity (Rattus norvegicus [17]): 215%; Activity (Rattus norvegicus [4]): 81%; Activity (Rattus norvegicus [6]): 162%; Activity (Rattus norvegicus [18]): 32%; Activity (Rattus norvegicus [19]): 110%

**Q.** For `Cc1ccc(Cl)cc1N/C(S)=N/C(C)C(C)(C)C` (centres undefined), which Activity (Rattus norvegicus [20]) is on record?
**A.** -35%

**Q.** And the Activity (Rattus norvegicus [21])?
**A.** 15%

**Q.** What about the Activity (Rattus norvegicus [22]) of the same molecule?
**A.** -24%

**Q.** And the Activity (Rattus norvegicus [23])?
**A.** 109%

**Q.** And the Activity (Rattus norvegicus [24])?
**A.** 93%

**Q.** And the Activity (Rattus norvegicus [25])?
**A.** 34%

**Q.** What does the source list for `CCC(C)(C)/N=C(\S)Nc1cc(Cl)ccc1C`?
**A.** Activity (Rattus norvegicus [26]): 55%; Activity (Rattus norvegicus [27]): -14%; Activity (Rattus norvegicus [28]): 39%; Activity (Rattus norvegicus [29]): 64%; Activity (Rattus norvegicus [30]): -10%; Activity (Rattus norvegicus [31]): 15%

**Q.** Which Activity (Rattus norvegicus [32]) does the source give for `CCC/N=C(\S)Nc1cc(Cl)ccc1CC` here?
**A.** 28%

**Q.** And the Activity (Rattus norvegicus [33])?
**A.** 369%

**Q.** And the Activity (Rattus norvegicus [34])?
**A.** 43%

**Q.** And the Activity (Rattus norvegicus [35])?
**A.** -61%

**Q.** And the Activity (Rattus norvegicus [36])?
**A.** 101%

**Q.** And the Activity (Rattus norvegicus [37])?
**A.** -33%
